# Test results as given in paper PMC2266580 (The Journal of General Physiology, 2005).
# Changes are numbered by the printed parent chain. Where “and” joins values, the source holds several entries; their conditions need not be identical. Equal values may be shown once.
# Columns and labels:
# Format in all cases: biochemical
# [1] = target: T1, Kir6.2ΔC26 G334 (wild type) channel (Homo sapiens, UniProt Q14654); experiment: ATP inhibition of wild-type
# T1 sequence (Q14654 1-364 limits assumed): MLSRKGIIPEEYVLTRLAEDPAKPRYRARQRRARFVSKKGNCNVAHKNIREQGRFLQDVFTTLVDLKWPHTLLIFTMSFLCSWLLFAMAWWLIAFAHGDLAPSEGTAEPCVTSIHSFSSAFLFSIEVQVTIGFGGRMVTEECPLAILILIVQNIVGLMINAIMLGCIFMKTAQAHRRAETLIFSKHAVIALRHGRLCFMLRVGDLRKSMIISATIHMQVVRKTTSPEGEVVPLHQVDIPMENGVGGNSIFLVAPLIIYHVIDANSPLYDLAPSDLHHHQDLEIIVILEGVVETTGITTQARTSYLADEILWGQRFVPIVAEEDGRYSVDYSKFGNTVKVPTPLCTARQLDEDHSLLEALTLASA
# Kir6.2ΔC26 334E channel = experiment: ATP inhibition of 334E channels, inside-out patch; details: read-out: Ki,ATP, Xenopus oocytes, without SUR, −80 mV
# Kir6.2ΔC26 334F channel = experiment: ATP inhibition of 334F channels, inside-out patch; details: read-out: Ki,ATP, Xenopus oocytes, without SUR, −80 mV
# Kir6.2ΔC26 334A channel = experiment: ATP inhibition of 334A channels, inside-out patch; details: read-out: Ki,ATP, Xenopus oocytes, without SUR, −80 mV
# Kir6.2ΔC26 333K channel = experiment: ATP inhibition of 333K channels, inside-out patch; details: read-out: Ki,ATP, Xenopus oocytes, without SUR, n = 6
# [2] = target: T2, Kir6.2/ΔC26/G334R channel (slow burst exit gating patches) (Homo sapiens, UniProt Q14654, G334R); details: 50 μM protamine
# T2 sequence (Q14654 1-364 G334R limits assumed): T1 sequence (Q14654 1-364 limits assumed) with G334R
# How it was run: (§1)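 Channels expressed in Xenopus oocytes: SUR1 plus Kir6.2 for line 1, Kir6.2ΔC26/G334R for line 2. Inside-out patches were held at −80 mV. Pipette contained (mM) 150 KCl, 10 NaCl, 1 CaCl2, 10 EGTA, 10 HEPES, pH 7.4. […] Signals filtered at 4 kHz, sampled at 20 kHz. Half-amplitude event detection, missed-event-corrected duration histogram fits, n = 5, mean ± SEM.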
# [3] = target: wild-type SUR1/Kir6.2 channel (Homo sapiens, UniProt Q14654); details: 50 μM protamine
# How it was run: as §1
# Chain of wild-type SUR1/Kir6.2 channel (Q14654 whole entry): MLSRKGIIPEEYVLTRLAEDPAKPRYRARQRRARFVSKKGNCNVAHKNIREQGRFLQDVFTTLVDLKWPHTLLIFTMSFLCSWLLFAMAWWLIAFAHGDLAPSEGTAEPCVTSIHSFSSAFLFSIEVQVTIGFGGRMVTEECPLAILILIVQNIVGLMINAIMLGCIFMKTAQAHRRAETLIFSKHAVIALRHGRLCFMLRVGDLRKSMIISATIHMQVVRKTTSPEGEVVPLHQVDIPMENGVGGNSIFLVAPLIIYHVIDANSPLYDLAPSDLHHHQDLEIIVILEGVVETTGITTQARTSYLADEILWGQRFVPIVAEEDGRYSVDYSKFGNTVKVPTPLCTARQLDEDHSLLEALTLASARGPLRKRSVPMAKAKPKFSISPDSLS
# Chain of wild-type SUR1/Kir6.2 channel (Q09428 whole entry partner): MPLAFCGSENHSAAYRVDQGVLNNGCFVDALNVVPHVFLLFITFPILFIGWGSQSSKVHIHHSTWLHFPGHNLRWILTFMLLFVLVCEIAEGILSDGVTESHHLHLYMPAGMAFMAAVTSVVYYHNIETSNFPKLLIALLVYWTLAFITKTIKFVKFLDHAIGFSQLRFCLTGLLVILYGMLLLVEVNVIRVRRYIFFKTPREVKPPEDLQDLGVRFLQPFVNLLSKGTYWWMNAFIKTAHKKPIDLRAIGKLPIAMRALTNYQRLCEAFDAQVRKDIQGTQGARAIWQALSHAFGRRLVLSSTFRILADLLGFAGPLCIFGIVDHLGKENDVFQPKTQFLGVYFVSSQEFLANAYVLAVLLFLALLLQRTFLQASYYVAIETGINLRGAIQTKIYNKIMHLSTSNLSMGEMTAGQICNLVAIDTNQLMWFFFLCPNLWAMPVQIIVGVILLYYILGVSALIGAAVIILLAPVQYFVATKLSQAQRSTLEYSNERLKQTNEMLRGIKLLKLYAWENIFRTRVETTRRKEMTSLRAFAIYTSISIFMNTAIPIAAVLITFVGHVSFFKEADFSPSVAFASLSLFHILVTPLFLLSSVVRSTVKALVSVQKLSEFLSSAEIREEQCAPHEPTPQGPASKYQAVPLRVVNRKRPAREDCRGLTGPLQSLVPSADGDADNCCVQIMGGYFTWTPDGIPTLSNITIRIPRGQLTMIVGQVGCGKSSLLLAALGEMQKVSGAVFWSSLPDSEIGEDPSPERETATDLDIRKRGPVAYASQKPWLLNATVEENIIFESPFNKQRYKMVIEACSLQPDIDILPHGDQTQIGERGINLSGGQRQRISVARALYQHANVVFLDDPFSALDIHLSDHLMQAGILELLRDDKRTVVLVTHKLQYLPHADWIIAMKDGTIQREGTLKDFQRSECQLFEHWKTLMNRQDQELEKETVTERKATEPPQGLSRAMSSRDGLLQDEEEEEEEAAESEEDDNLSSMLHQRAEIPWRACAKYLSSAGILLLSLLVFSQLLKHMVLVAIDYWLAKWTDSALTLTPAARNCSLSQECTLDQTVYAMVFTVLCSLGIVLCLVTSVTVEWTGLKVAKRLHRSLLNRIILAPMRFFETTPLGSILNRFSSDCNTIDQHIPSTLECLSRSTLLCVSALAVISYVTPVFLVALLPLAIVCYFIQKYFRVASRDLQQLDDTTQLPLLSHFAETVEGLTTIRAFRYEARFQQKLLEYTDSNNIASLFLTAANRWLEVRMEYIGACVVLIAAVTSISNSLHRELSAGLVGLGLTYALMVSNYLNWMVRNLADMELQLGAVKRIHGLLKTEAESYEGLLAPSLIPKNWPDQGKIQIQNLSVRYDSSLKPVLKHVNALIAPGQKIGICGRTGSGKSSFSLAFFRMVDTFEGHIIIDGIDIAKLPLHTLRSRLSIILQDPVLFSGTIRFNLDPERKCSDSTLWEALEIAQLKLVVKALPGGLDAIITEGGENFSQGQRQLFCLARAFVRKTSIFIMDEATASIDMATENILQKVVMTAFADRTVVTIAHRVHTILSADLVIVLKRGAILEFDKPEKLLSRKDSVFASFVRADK
compound,measurement,setting,value
Nc1ncnc2c1ncn2[C@@H]1O[C@H](COP(=O)(O)OP(=O)([O-])OP(=O)([O-])O)[C@@H](O)[C@H]1O.[Mg+2] [ATP],inhibition of channel activity,[1]; 10 mM ATP,complete inhibition
same,slope factor αH of Hill fit of ATP inhibition,"[1]; wild-type channel, αH free variable",1.0 ± 0.1
same,Ki,Kir6.2ΔC26 334E channel,5900 ± 20 µM
same,Ki,Kir6.2ΔC26 334F channel,3000 µM and 3100 µM
same,Ki,Kir6.2ΔC26 334A channel,2100 ± 50 µM
same,Ki,Kir6.2ΔC26 333K channel,2200 ± 300 µM
protamine,mean open time after protamine,"[2]; absence of ATP, n = 5, before protamine 1.9 ± 0.2 ms",1.1 ± 0.2 ms
same,mean burst time after protamine,"[2]; absence of ATP, n = 5, before protamine 80.3 ± 10.7 ms",2.6 ± 1.8 ms
same,effect on slowed gating from the burst,[2]; all 12 patches,fully restore the fast gating from the burst
same,mean open time after protamine,"[3]; absence of ATP, before protamine 2.1 ± 0.2 ms",1.0 ± 0.2 ms
same,mean burst time after protamine,"[3]; absence of ATP, before protamine 48.0 ± 7.4 ms",2.6 ± 0.9 ms
same,effect on gating from the burst,"[3]; cytoplasmic face, all six patches",dramatically speeded gating from the burst
